# PfM18AAP inh-1 = PfM18AAP enzyme inhibition; 290,000 tested, 1.2% active; recombinant PfM18AAP, H-Glu-NHMec fluorogenic cleavage; inhibition, % at 7.35 µM;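 active means inhibition above the campaign mean inhibition over all tested compounds plus 3 SD, cut at about 28% in these data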
# UBC13 inh = human UBC13 polyubiquitination inhibition | P61088 | inhibition, % at 20 µM | UBC13 polyubiquitin chain formation, TR-FRET | AID 485273 | 330,000 tested, 0.47% active; in the data active means inhibition above about 45%, passing the limit was not always enough
# ZTA DNA inh = counter-screen for EBNA-1 inhibitors: inhibitors of Epstein-Barr virus ZTA; ZTA-DNA binding, fluorescence polarization; inhibition, % at 11 µM; 320,000 tested, 0.15% active; in the data active means inhibition above about 33%
# Target sequence (P03206 whole entry, looked up): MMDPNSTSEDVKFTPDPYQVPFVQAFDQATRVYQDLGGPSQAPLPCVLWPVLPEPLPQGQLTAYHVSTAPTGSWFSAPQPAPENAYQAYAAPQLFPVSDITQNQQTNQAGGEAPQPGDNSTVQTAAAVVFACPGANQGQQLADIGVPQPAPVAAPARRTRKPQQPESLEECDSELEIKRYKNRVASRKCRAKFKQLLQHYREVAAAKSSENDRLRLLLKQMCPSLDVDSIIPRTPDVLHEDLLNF
# EBNA-1 inhibitor = blocks EBNA-1 binding to DNA. 300,000 tested, 0.34% active. EBNA-1 DNA binding, fluorescence polarization. inhibition, % at 14.8 µM; in the data active means inhibition above about 28%
# Apaf1 inhib = inhibitors of human Apaf-1 apoptosome | O14727 | reconstituted apoptosome caspase-3 activity, DEVD-Rh110 fluorescence | inhibition, % at 20 µM | 330,000 tested, 0.71% active | AID 489030; active means inhibition of at least 40% at 20 µM
#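 Material: cell-free apoptosome with Apaf-1, procaspase-3 and caspase-9; Buffer or medium: Hepes pH 7.5 with detergent and BSA; Reagent: cytochrome c trigger plus (Z-DEVD)2-Rh110 caspase-3 substrate; Times: compound with Apaf-1, dATP, procaspase-3 30 min, then 50 min reaction, room temperature; Technique: Rh110 fluorescence intensity.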
# PfGluPho inh = PfG6PD (Plasmodium falciparum) enzyme inhibition | 350,000 tested, 0.78% active | inhibition, % at 20 µM | PfGluPho enzyme, NADPH resazurin-diaphorase fluorescence;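 active means inhibition reaching at least a set limit at 20 µM in the primary screen, cut at about 59% in these data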
# PfM18AAP inh-2 = PfM18AAP inhibition, confirmation; recombinant PfM18AAP, H-Glu-NHMec fluorogenic cleavage; AID 2170; shares compounds with PfM18AAP inh-1; 2,400 tested, 28% active; inhibition, % at 7.35 µM;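 active means mean inhibition over replicate wells above the hit cutoff set for the earlier primary screen, cut at about 29% in these data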
# CTSL1 counter = Cathepsin L (human) inhibition, confirmation. inhibition, % at 5.96 µM. shares compounds with PfM18AAP inh-1. purified cathepsin L1, Z-Leu-Arg-MCA fluorescence. 2,400 tested, under 10 active;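 active means average inhibition across replicates above the hit cutoff set in the earlier primary screen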
# Target sequence (P07711 whole entry, looked up): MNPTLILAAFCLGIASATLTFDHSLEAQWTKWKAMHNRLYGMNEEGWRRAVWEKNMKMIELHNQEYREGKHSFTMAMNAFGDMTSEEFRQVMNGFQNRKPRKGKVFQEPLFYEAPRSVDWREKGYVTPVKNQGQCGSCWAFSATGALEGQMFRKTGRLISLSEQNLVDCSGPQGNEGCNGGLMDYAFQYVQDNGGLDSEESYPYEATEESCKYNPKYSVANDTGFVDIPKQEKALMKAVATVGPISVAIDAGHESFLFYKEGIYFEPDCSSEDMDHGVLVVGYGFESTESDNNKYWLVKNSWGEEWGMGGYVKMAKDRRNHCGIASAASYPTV
# A number is an active result; i = inactive; nt = no result given. An excerpt weighted towards active compounds, which were near 2.9% of everything screened.
SMILES,PfM18AAP inh-1,UBC13 inh,ZTA DNA inh,EBNA-1 inhibitor,Apaf1 inhib,PfGluPho inh,PfM18AAP inh-2,CTSL1 counter
O=C(/C=C/c1ccccc1)Nc1ncn[nH]1,45,i,i,i,i,i,48,i
COc1cc2c(cc1NC(=O)CN(C)Cc1cccc(OC)c1OC)oc1ccccc12,i,i,i,i,i,i,nt,nt
CN1CCc2c(sc3nc(SCC(=O)NCc4ccco4)n(-c4ccccc4)c(=O)c23)C1,39.4,i,i,i,i,i,i,i
CC1C/C(=N/N2C(=O)CSC2=S)CC(C)(C)C1 (stereo unspecified),38.0,i,i,i,i,i,i,i
O=C(O)c1ccc(N/N=C2/CCCc3ccccc32)cc1,34,i,i,i,i,i,i,i
CC1(C)OC2C(CO)OC(n3cnc4c(=S)nc[nH]c43)C2O1 (stereo unspecified),31.9,i,i,i,i,i,i,i
COc1ccc(/C=C2\SC(=S)N(c3cccnc3)C2=O)cc1,i,i,i,i,i,i,nt,nt
O=C(/C=C/c1cccc2ccccc12)c1ccncc1,i,nt,i,i,nt,i,nt,nt
CCOC(=O)NC1(Nc2cccc(Cl)c2)Oc2ccccc2O1,52,nt,i,i,nt,i,63,i
COc1cc(NC(=S)N2CCN(CCO)CC2)c(OC)cc1Cl,i,i,i,i,i,i,nt,nt
COc1ccc(NC(=O)c2ccccc2-c2ccc(C(F)(F)F)cc2)cc1S(=O)(=O)N1CCOCC1,i,i,i,i,i,i,nt,nt
CCNc1nc2c(c(=O)n(C)c(=O)n2C)n1Cc1ccc(Cl)cc1,i,i,i,i,i,i,nt,nt
CCOC(=O)Cc1csc(NC(=O)CSc2nnc(-c3ccc(NS(=O)(=O)CC)cc3)o2)n1,39.4,i,i,i,i,i,i,i
COc1cc(Br)cc(CN2CCN(c3ncccn3)CC2)c1O,i,i,nt,nt,i,i,nt,nt
Cc1cc(C)nc(N/N=C/C2=C(N3CCOCC3)C(=C/c3ccccc3)/CC2)n1,36,i,i,i,i,i,i,i
CCC(=O)c1ccc(OCC(=O)Nc2nn3cnnc3s2)cc1,66,i,i,i,i,i,40,i
COc1ccc(NS(=O)(=O)c2cc(NC(=O)c3ccco3)ccc2N2CCCCC2)cc1,i,i,i,i,i,i,nt,nt
CSCCC(NC(=O)c1ccco1)C(=O)N1CCN(Cc2ccccc2)CC1 (stereo unspecified),nt,i,i,i,i,i,nt,nt
S=c1nc(C2CCCCC2)n(-c2ccccc2)[nH]1,35,i,i,i,i,i,i,i
O=C(Cc1cnn(-c2ccccc2)c1)c1ccc(O)c(O)c1O,38.1,i,i,i,i,i,i,i
COc1ccc(NC(=O)C2(c3ccc(NC(=O)c4ccc(C)cc4)cc3)CCCC2)cc1,i,i,i,i,i,i,nt,nt
Cc1onc(-c2ccccc2Cl)c1C(=O)NCc1ccc(F)cc1,i,i,i,i,i,i,nt,nt
CNC(=S)NNC(=O)c1cn(C)nc1C,32.5,i,i,i,i,i,i,i
O=C(Cn1cnc2c(OCc3ccccc3)ncnc21)NCc1ccccn1,nt,i,nt,nt,i,i,nt,nt
COc1ccccc1NC(=O)Cn1nnc(-c2ccccc2NC(=O)c2cccs2)n1,i,i,i,i,i,i,nt,nt
SMILES,PfM18AAP inh-1,UBC13 inh,ZTA DNA inh,EBNA-1 inhibitor,Apaf1 inhib,PfGluPho inh,PfM18AAP inh-2,CTSL1 counter
CCN(CCCNC(=O)C1CCC(=O)N1Cc1ccc(C)cc1)c1cccc(C)c1 (stereo unspecified),54.0,i,i,i,i,i,i,i
O=S(=O)(CCN1CCSCC1)c1ccccc1,i,i,i,i,i,i,nt,nt
O=C(CSc1nc2[nH]ncc2c(=O)[nH]1)c1ccccc1,47.8,i,i,i,i,i,40.3,i
N=c1c(C(=O)NCc2ccco2)cc2c(=O)n3ccccc3nc2n1C1CCCC1,36,i,i,i,i,i,i,i
CN(C)/C=C/c1oc2ccc(O)cc2c1[N+](=O)[O-],35.8,i,i,i,i,i,i,i
COC(=O)C(N)Cc1ccc(O)c(O)c1 (stereo unspecified),83.8,i,i,i,i,i,53.2,i
COCCN(C(=S)Nc1c(C)cccc1C)C(C)c1cccnc1 (stereo unspecified),i,i,i,i,i,i,nt,nt
O=C(CSc1ncccn1)NC(=O)c1ccccc1,i,i,i,i,i,i,nt,nt
Cc1nc(C)c(C(=O)NNC(=O)Nc2ccc(Cl)cc2)s1,54.9,i,i,i,i,i,i,i
O=C(CSc1nc2[nH]ncc2c(=O)[nH]1)N1CCCC1,i,i,i,i,i,i,nt,nt
CC1CN(Cc2nc3c(c(=O)n(C)c(=O)n3C)n2Cc2ccccc2)CC(C)O1 (stereo unspecified),55.4,i,i,i,i,i,i,i
C=CCn1c(-c2sccc2C)n[nH]c1=S,32,i,i,i,i,i,i,i
Cc1ccc(NC(=O)COc2coc(CN3CCc4ccccc43)cc2=O)cc1Cl,nt,i,i,i,i,i,nt,nt
NCCc1ccc(O)c(O)c1,72.7,i,i,i,i,i,66.1,i
CCOC(=O)c1c(N)sc(C(=O)Nc2ccccc2F)c1C,37.0,i,i,i,i,i,i,i
Cc1cccc(NC(=S)NCc2ccco2)n1,38,i,i,i,i,i,i,i
O=C(CSc1nnc(-c2ccncc2)o1)NC1C2CC3CC(C2)CC1C3 (stereo unspecified),i,i,i,i,i,i,nt,nt
O=C(CSc1nc2[nH]ncc2c(=O)[nH]1)N1CCCCC1,33.7,nt,i,i,nt,i,i,i
O=C(CCCOc1ccc(Cl)cc1Cl)N/N=C/c1ccccc1O,i,i,i,i,i,i,nt,nt
C#CCOCCOCCOCCNc1nc(N2CCN(C(=O)[C@H](CCC(=O)O)n3cc(CN)nn3)CC2)nc(N2CCN(C(=O)[C@H](CCCCN)n3cc([C@@H](N)CC(N)=O)nn3)CC2)n1,nt,i,nt,nt,i,i,nt,nt
O=C(Nc1nc(=O)c2ccccc2s1)c1ccccc1,43,i,i,i,i,i,i,i
Cc1oc2ccc(O)cc2c1C(=O)c1ccc([N+](=O)[O-])cc1,i,i,i,i,i,i,nt,nt
COC(=O)C1=C(C)N(Cc2ccc3c(c2)OCO3)C(=O)C1,34,i,i,i,i,i,i,i
COc1ccc(-n2c(SCC(=O)NCc3ccco3)nc3sc4c(c3c2=O)CCN(C)C4)cc1,34.1,i,i,i,i,i,i,i
CN1C[C@@H]2[C@@H]3C(=O)N(C)C(=O)[C@@H]3[C@](C)(C1=O)N2C(=O)c1ccc(Cl)c(Cl)c1,nt,nt,nt,nt,nt,i,nt,nt
N#Cc1c(C(F)(F)F)cc(-c2ccco2)nc1SCc1ccncc1,43.7,i,i,i,i,i,i,i
Clc1ccc(C2Nc3cccc4cccc(c34)N2)cc1Cl,35.8,i,i,i,i,i,i,i
Cc1nn(-c2ccccc2)c(Cl)c1/C=N/NC(=O)CCNc1n[nH]c(=O)[nH]c1=O,i,i,i,i,i,i,nt,nt
CC(NC(N)=O)C(=O)Nc1ccc(Cl)c(S(=O)(=O)Nc2ccc(Cl)cc2)c1 (stereo unspecified),i,i,i,i,i,i,nt,nt

# Bioassay records (PubChem)
